Assay outcomes from PubChem BioAssay.
MrgX1 agonist: activates human MrgX1 receptor signaling. Q96LB2. MrgX1-HEK293 cells, Fluo-4 calcium fluorescence, agonist mode; hits give high values. B-score at 10 µM. 310,000 tested, 0.44% active. AID 588627;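 active means calcium response B-score plate-corrected fluorescence ratio at least 3 library SD, with starting fluorescence B-score inside 5 SD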
Target sequence (Q96LB2 whole entry, looked up): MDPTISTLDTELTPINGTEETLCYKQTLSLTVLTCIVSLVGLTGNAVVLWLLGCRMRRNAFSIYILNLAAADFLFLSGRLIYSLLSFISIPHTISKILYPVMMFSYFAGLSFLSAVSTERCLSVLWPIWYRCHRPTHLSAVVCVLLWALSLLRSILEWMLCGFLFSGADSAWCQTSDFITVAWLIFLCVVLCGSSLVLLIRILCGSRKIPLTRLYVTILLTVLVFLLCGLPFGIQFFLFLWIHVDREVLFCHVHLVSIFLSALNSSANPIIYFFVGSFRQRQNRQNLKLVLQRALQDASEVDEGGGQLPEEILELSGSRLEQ
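System: HEK293 cells stably expressing human MrgX1 receptor; Dosing: test compound in the initial addition of three; Schedule: overnight plating, then 30 min 37 °C plus 30 min room-temperature dye loading; Detection: kinetic calcium dye fluorescence, Fluo-4 NW; Controls: per-plate positive and negative controls for Z′ factor.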
RGS4 pot: potentiators or activators of RGS4; HEK293 M3R/inducible RGS4, carbachol calcium flux Fluo4; hits give low values; B-score at 10 µM; 310,000 tested, 0.92% active;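 active means B-score of the integrated calcium signal more than 4 SD below the library mean, with starting fluorescence not abnormally high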;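 further: negative B-score means reduced calcium response which marks RGS4 activation or potentiation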
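test system = M3R-expressing HEK293 line, RGS4 induced by doxycycline | probe or stimulus = carbachol at ECmax as muscarinic agonist stimulus | timing = dye loading 30 min 37 °C, buffer rest 30 min RT | signal = calcium dye Fluo4 fluorescence | evaluation = B score from integrated fluorescence ratio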
RGS4 block: human RGS4 inhibition | AID 463165 | 310,000 tested, 0.45% active | HEK293 M3R/RGS4 inducible, Fluo-4 calcium flux; hits give high values; triggered by carbachol at its EC20 | B-score at 10 µM | P49798;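 active means B-score, a plate-corrected calcium signal, over three deviations above library mean, with baseline fluorescence within five deviations of library mean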;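 further: RGS4 expression induced by doxycycline in cells with stable M3 receptor; B-score is computed from the integrated fluorescence ratio over baseline after carbachol; higher B-score means a larger calcium signal and so more RGS4 inhibition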
Target sequence (P49798 whole entry, looked up): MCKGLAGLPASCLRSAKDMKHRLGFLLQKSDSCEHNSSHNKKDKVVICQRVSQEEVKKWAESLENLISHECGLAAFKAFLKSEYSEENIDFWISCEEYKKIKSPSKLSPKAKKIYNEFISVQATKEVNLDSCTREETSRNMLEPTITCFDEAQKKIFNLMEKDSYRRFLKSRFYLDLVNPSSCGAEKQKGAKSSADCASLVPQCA
MrgX1 PAM: human MrgX1 positive allosteric modulation, primary screen | MrgX1-HEK293, Fluo-4 calcium flux, FDSS; hits give high values | 310,000 tested, 0.63% active | Q96LB2 | B-score at 10 µM;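 active means plate-corrected calcium response at least 3 library SD above typical, normal starting fluorescence, not activating the receptor alone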;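 further: compound read alongside a low EC10 to EC30 dose of BAM8-22 agonist; peak minus trough fluorescence over baseline measured at the second addition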
MrgX1 antag: blocks BAM8-22 activation of human MrgX1 receptor; Q96LB2; MRGX1-HEK293 calcium flux, Fluo-4, BAM8-22 antagonism; hits give low values; B-score at 10 µM; 310,000 tested, 1.3% active; AID 588676;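 active means calcium-response B-score plate-corrected more than 3 library SD below zero, starting fluorescence within 5 deviations, no agonist response on first addition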;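 further: peak minus trough fluorescence over baseline after final BAM8-22 challenge near maximal dose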
RGS4 activ val: RGS4 activation, validation assay; inhibition, % at 10 µM; 1,100 tested, 89% active; HEK293 M3R/RGS4 inducible, carbachol calcium flux Fluo4; shares compounds with RGS4 pot;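 active means inhibition above 3 SD of the buffer control wells, cut at about 41% in these data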;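 further: signal is the integrated peak-minus-minimum Fluo4 fluorescence over baseline ratio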
M3R Ca counter: activity in cells without induced RGS4 expression; shares compounds with RGS4 pot; 1,100 tested, 82% active; inhibition, % at 10 µM; HEK293 M3R non-induced RGS4, Fluo4 calcium flux; after carbachol challenge at its EC90;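 active means inhibition exceeding 3 SD of buffer-only control wells, cut at about 26% in these data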;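 further: percent drop in integrated peak-minus-baseline over baseline Fluo4 ratio after carbachol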
* marks the source's active call; other numbers are inactive results; i = inactive; / = no result shown. In the library only some 3.5% were active in any assay of this set; here they are far more common.

SMILES	MrgX1 agonist	RGS4 pot	RGS4 block	MrgX1 PAM	MrgX1 antag	RGS4 activ val	M3R Ca counter
Cc1nn(-c2ccc(Cl)cc2)c(=O)c2ccccc12	i	i	i	i	i	/	/
CCn1c2ccccc2c2cc(CN3CCN(S(=O)(=O)CC)CC3)ccc21	i	i	i	i	i	/	/
Cc1ccc2c(CN3CCN(Cc4ccc5c(c4)OCO5)CC3)cc(=O)oc2c1C	i	-8.7*	i	i	i	0	0
Cc1ccc(S(=O)(=O)N(CC(=O)N2CCCCCC2)c2ccccc2)cc1	i	i	i	i	i	/	/
CCOCCN1CCN(c2c(CC)c(C)nc3cc(-c4cc(OC)cc(OC)c4)nn23)CC1	i	-7.7*	i	i	i	58*	31*
CCc1ccc2c(c1)Sc1ccccc1CC2N1CCN(C)CC1 (stereo not given)	i	-8.9*	i	i	i	92*	90*
COc1ccc(N(C(=O)Cn2nnc(-c3ccccc3F)n2)C(C(=O)NCC2CCCO2)c2ccc(Cl)cc2)cc1 (stereo not given)	i	i	i	i	i	/	/
CCN1CCN(Cc2cccc(Oc3ccccc3)c2)CC1	i	-8*	i	i	i	62*	84*
COc1ccc(-n2ncc(C(C)NS(=O)(=O)c3cc(F)ccc3C)c2C)cc1 (stereo not given)	i	i	i	i	i	/	/
CC(CN1CCCCC1)OC(=O)c1ccc2c(c1)OCCO2 (stereo not given)	i	-11*	i	i	i	68*	33*
COc1c(C)cc(Br)cc1C(=O)Nc1cccc(-c2nc3ncccc3o2)c1	i	-8.3*	i	i	i	94*	74*
CCCCn1c(/N=C/c2ccc(N(C)C)cc2)nc2ccccc21	i	i	i	i	i	/	/
S=c1[nH]nc(-c2ccc(Br)cc2)n1Cc1ccco1	i	-8*	i	i	i	93*	78*
COc1cccc(NC(=O)CN(C)C(=O)c2cc(-c3ccc(F)cc3)nc3ccccc23)c1	i	-7.6*	i	i	i	86*	64*
CC(C)CNc1nc(SCC(=O)Nc2ccccc2)nc(N2CCOCC2)n1	i	i	i	i	i	/	/
CN(CC(=O)Nc1ccccc1Sc1ccccc1)C1CCCCC1	i	-8.2*	i	i	i	94*	89*
C=CS(=O)(=O)c1ccc(Oc2ccc(S(=O)(=O)C=C)cc2)cc1	31*	i	21*	i	i	/	/
CCOC(=O)c1c(NC(C)=O)sc2c(OCCN(CC)CC)c(Br)ccc12	i	-10*	i	i	i	90*	39*
CC(=O)Nc1cccc(OCCCNS(=O)(=O)c2ccc(C#N)cc2)c1	i	i	i	i	i	/	/
COC(=O)c1ccccc1S(=O)(=O)N1Cc2cc([N+](=O)[O-])ccc2Oc2ccccc21	i	i	i	i	i	/	/
COc1ccc(OCC(=O)N/N=C/c2ccc(OC)c(OC)c2C(=O)O)cc1	i	i	i	i	i	/	/
COc1ccc(N2C(=O)CCC(C(=O)N3CCCCC3)C2c2ccc(F)cc2)cc1 (stereo not given)	i	i	i	i	i	/	/
Cc1ccc(C2N(c3ccccc3)C(=S)N3CCCN23)cc1 (stereo not given)	i	-11*	i	i	i	94*	91*
COc1ccc(N(C)S(=O)(=O)c2c(C)[nH]c(=O)[nH]c2=O)cc1	i	-8.1*	i	i	i	0	0
CC(O)(C#CCN1CCCCCC1)c1ccccc1 (stereo not given)	i	-9.8*	i	i	i	66*	84*
SMILES	MrgX1 agonist	RGS4 pot	RGS4 block	MrgX1 PAM	MrgX1 antag	RGS4 activ val	M3R Ca counter
COc1ccc(CCNc2nc(-c3cccnc3)nc3ccccc23)cc1OC	i	i	i	i	i	/	/
Cc1ccc2nc(Cl)c3cc(C(=O)NCCCN4CCCC4)sc3c2c1	i	-7.6*	i	i	i	65*	40*
CCOC(=O)c1c(-c2ccccc2)csc1NC(=O)c1nn(CC)cc1Br	i	-7.6*	i	i	i	80*	0
O=C(NC1CCCCC1)c1cc(S(=O)(=O)N2CCOCC2)ccc1Cl	i	i	i	i	i	/	/
Cc1cc(C(=O)O)c(CCCN)s1	i	i	i	i	i	/	/
CC(=O)NCCC(=O)Nc1sc2c(c1-c1nc3ccccc3[nH]1)CCCC2	i	i	i	i	i	/	/
Cc1ccc(C)c(Cn2nc3c4ccccc4n(Cc4ccccc4)cc-3c2=O)c1	/	i	i	/	/	/	/
CCCOC(=O)Nc1nnc(CCC)s1	i	i	i	i	i	/	/
CCSc1nc2ccccc2n1CCOc1ccccc1	i	i	i	i	i	/	/
CCc1cccc(NC(=O)CCCn2nc(C)c3c(C)n(-c4ccccc4)nc3c2=O)c1	i	i	i	i	i	/	/
CN1CCN(Cc2cccc(Oc3ccc(Cl)cc3)c2)CC1	i	-12*	i	i	i	90*	38*
CC(C)(C)c1ccccc1OCC(=O)Nc1ccccc1C(=O)NCc1cccnc1	i	-11*	i	i	i	88*	59*
Cn1c(=O)c2c(ncn2CCOc2ccc(F)cc2)n(C)c1=O	i	-8.9*	i	i	i	0	0
Cc1cc(Br)ccc1OCCCCN1CCC(C)CC1	i	-8.5*	i	i	i	89*	64*
Cc1cc(C)c(S(=O)(=O)N2CCN(C(=O)N(C)C)CC2)c(C)c1	i	i	i	i	i	/	/
Cc1ccc(OCC(=O)Nc2cccc(-c3nnc(-c4ccccc4)o3)c2)c(C)c1	i	i	i	i	i	/	/
COC(=O)c1ccc(CN2CCCC(CCC(=O)NCc3ccc(C)o3)C2)cc1 (stereo not given)	i	-9*	i	i	i	88*	71*
COc1ccccc1C(=O)Nc1ccc(C(=O)Nc2ccccc2C(=O)O)cc1	i	i	i	i	i	/	/
CC(C)(C)c1[nH]nc2c1C(Cc1ccccc1)C(C#N)=C(N)O2 (stereo not given)	i	-9.3*	i	i	-5.1*	92*	84*
COc1ccc(-c2csc3ncnc(N4CCN(c5ccccc5O)CC4)c23)cc1	i	-9.3*	i	i	i	0	0
COc1ccc(Nc2cc3n(c(=O)n2)CCc2cc(OC)c(OC)cc2-3)cc1	i	i	i	i	i	/	/
CCOC(=O)C(=CNc1ccc(NC2=NCC(C)(C)S2)cc1)C(=O)OCC	i	-11*	i	i	i	79*	84*
